Test results reported in the RNAGym collection of RNA variant scans (doi:10.1126/science.aae0568).
Fewer inactive variants are shown than the library holds.

B1: tRNA (parent)
chain: GUUCCGUUGGCGUAAUGGUAACGCGUCUCCCUCCUAAGGAGAAGACUGCGGGUUCGAGUCCCGUACGGAACG

Variants of: B1
Assay: yeast fitness relative to wild type (ratio to wild type); higher = fitter; tRNA-Arg(CCU), competitive growth, 37 C, YPD
Summary of the method: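 Variants of the tRNA-Arg(CCU) gene, chemically synthesised with a 3% per-site mutation rate at 69 sites, were placed at the native genomic locus in Saccharomyces cerevisiae. The pooled strains were competed in YPD at 37°C for 24 hours in six parallel replicates. Gene amplicons from the start population and from each end population were read by 100-nucleotide paired-end sequencing. Darwinian fitness relative to wild type came from changes in genotype frequencies; genotypes needed ≥ 100 starting reads, and estimates < 0.5 were set to 0.5.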

Row | Variant | yeast fitness
1 | GUUCCGUUGGCGUAAUGGUACCGCGUCUCCCUCCUAAGGAGAAGACUGCGGGUUCGAGUCCCGUGCGGAACG [A21C A65G] | 0.863
2 | GUUCCGUUGGCGUAAUGGUACCGCGUCUCCCUCCUAAGGAGAAGACUGCGGGUUCGAGUCCCGUCCGGAACG [A21C A65C] | 0.677
3 | GUUCCGUUGGCGUAAUGGUACCGCGUCUCCCUCCUAAGGAGAAGACUGCGGGUUCGAGUCCCGUUCGGAACG [A21C A65U] | 0.697
4 | GUUCCGUUGGCGUAAUGGUACCGCGUCUCGCUCGUAAGGAGAAGACUGCGGGUUCGAGUCCCGUACGGAACG [A21C C30G C34G] | 0.627
5 | GUUCCGUUGGCGUAAUGGUACCGCGUUUCCCUCCUAAGGAGAAGACUGCGGGUUCGAGUCUCGUACGAAACG [A21C C27U C61U G68A] | ≤ 0.5
6 | GUUCCGUUGGCGUAAUGGUACCGCGUCUCCCUCCUAAGGAGAAGACUGCGGGUUCGAGUCCCGUUCGCAACG [A21C A65U G68C] | ≤ 0.5
7 | GUUCCGUUGGCGUAAUGGUACAGUGUCUCCCACCUAAGGAGAAGACUGCGGGUUCGAGUCCGGUACGGAACG [A21C C22A C24U U32A C62G] | ≤ 0.5
8 | GUUCCGUUGGCGUAAUGGUACAGCGUCUCCCUCCUAAGGAGAAGUCUGCGGGUUCGAGUCCCGUACAGAACG [A21C C22A A45U G67A] | ≤ 0.5
9 | GUUCCGUUGGCGUAAUGGUACCGCGUCUCCCUCCUAAGGAGAAGUCUGCGGAUUCGAGUCCAGUACGGAACG [A21C A45U G52A C62A] | ≤ 0.5
10 | GUUCCGUUGGCGUAAUGGUACCGCGUUUCCCUCCUAAGGAGAAGACUGCGGGUUCGAGUCCCGUACGUAACG [A21C C27U G68U] | 0.633
11 | GUUCCGUUGGCGUAAUGGUACGGCGUCUCCCUCCUAAGGAGCAGACAGCGGGUUCGAGUCCCGCACGGAACG [A21C C22G A42C U47A U64C] | ≤ 0.5
12 | GUUCCGUUGGCGUAAUGGUACCGCGUAUCCCUCCUAAGGAGAAGUCGGCGGGUUCGAGUCCCGUACGGAACG [A21C C27A A45U U47G] | ≤ 0.5
13 | GUUCCGUUGGCGUAAUGGUACCGCGUUUCCCUCCUAAGGAGAAGGCUGCGGGUUCGAGUCCCGUACGGAACG [A21C C27U A45G] | 0.584
14 | GUUCCGUUGGCGUAAUGGUACGGCGUCUCCCUCCUAAGGAGAAGACUGCGGGUUCGGGUCCCGUACGGAACG [A21C C22G A57G] | ≤ 0.5
15 | GUUCCGUUGGCGUAAUGGUACCGCGUAUCCCUUCUAAGGAGAAGACUGCGGGUUCGAGUCCCGUACGGCACG [A21C C27A C33U A69C] | 0.625
16 | GUUCCGUUGGCGUAAUGGUACUGCGUCUCCCUCCUAAGGAGAAGAUUACGGGUUCAAGUACAGUACGGAACG [A21C C22U C46U G48A G56A C60A C62A] | ≤ 0.5
17 | GUUCCGUUGGCGUAAUGGUACGGCGUCUCCCUCCUAACGAGAAGACUGCGGGUUCGCGUCCCGUUCGGAACG [A21C C22G G38C A57C A65U] | ≤ 0.5
18 | GUUCCGUUGGCGUAAUGGUACAGCGUCUCCCUCGUAAGGAGAACACUGCGGGUUCGAGUCCAGUACGGAACG [A21C C22A C34G G44C C62A] | 0.606
19 | GUUCCGUUGGCGUAAUGGUACCGCGUCUUCCUCCUAAGGAGAAGACUGCGGGUUCGCGUCCCGUACGGUACG [A21C C29U A57C A69U] | ≤ 0.5

Row | Variant | yeast fitness
20 | GUUCCGUUGGCGUAAUGGUACCGCGUUUCCCUCCUAAGGAGAAGACUGUGGGUUCGAGUCCCGUACGGAACG [A21C C27U C49U] | 0.679
21 | GUUCCGUUGGCGUAAUGGUACCGCGUCUCCCUCCUAAGGAGAAGACUGCGGGUUCGAGUCCCGUUCAGAACG [A21C A65U G67A] | 0.543
22 | GUUCCGUUGGCGUAAUGGUACCGCGUCUUCGUCCUAAGGAGAAGACUGCGGGUUCGAGUCCCGUACGGAACG [A21C C29U C31G] | ≤ 0.5
23 | GUUCCGUUGGCGUAAUGGUACCGCGUCUGCCUCCUGAGGAGAAGAUUGCGGGUUCGAAUCCCGUACGGAACG [A21C C29G A36G C46U G58A] | 0.535
24 | GUUCCGUUGGCGUAAUGGUACCGCGUCUUCCUCCUAAGGAGAAGACUGCGGGUUCGAGUCCCGUACGGAACG [A21C C29U] | 0.824
25 | GUUCCGUUGGCGUAAUGGUACUGCGUCUCCCUCCUAAGGAGAUGACUGCGGGUUCGAGUCCCGUACGGAACG [A21C C22U A43U] | 0.538
26 | GUUCCGUUGGCGUAAUGGUACCGCGUUUCCCUCCUAAGGAGAAGACUGCGGGUUCGUGUCCGGUAUGGAACG [A21C C27U A57U C62G C66U] | ≤ 0.5
27 | GUUCCGUUGGCGUAAUGGUACCGCGUUUCCCUCCUAAGGAGAAGACUGCAGGUUCGAGUCCCGUACGGAACG [A21C C27U G50A] | 0.571
28 | GUUCCGUUGGCGUAAUGGUACCGCGUCUCGCUCCUAAGGAGAAGACUGCGGGUUGGAGUCCCGUACGGAACG [A21C C30G C55G] | ≤ 0.5
29 | GUUCCGUUGGCGUAAUGGUACCGCGUCUCCCUCCUAAGGAGAAGACUGCGGGUUCGAGUCCCGUACGGCUCG [A21C A69C A70U] | 0.686
30 | GUUCCGUUGGCGUAAUGGUACCGCGUGAUCCUCUUAAGGAGAAGACUGCGGGUUCGGCUCCCGUACGGAACG [A21C C27G U28A C29U C34U A57G G58C] | ≤ 0.5
31 | GUUCCGUUGGCGUAAUGGUACAGUGUCUCCCUCCUCAGGAGAAGACUGCGGGUUCGAGUCCCGUACGGAACG [A21C C22A C24U A36C] | ≤ 0.5
32 | GUUCCGUUGGCGUAAUGGUACCGUGUCUUCCUCCUCAGGAGAAGACUGCGGGUUCGAGUCCCGUACGGAACG [A21C C24U C29U A36C] | ≤ 0.5
33 | GUUCCGUUGGCGUAAUGGUACCGGGUCUCCCUACUAGGGAGAAGACUGCGGGUUCGAGUCCCGUACGGCACG [A21C C24G C33A A37G A69C] | 0.645
34 | GUUCCGUUGGCGUAAUGGUACCGCGUCUGCCUCCUAAGGAGAAGACUGCGGGUUCGAGCCCCGUACGGAACG [A21C C29G U59C] | ≤ 0.5
35 | GUUCCGUUGGCGUAAUGGUACCGCGUCUCCCUCCUAAGGAGAAGACUGCGGGUUCGAGUCCCGUACGGUACG [A21C A69U] | 0.827
36 | GUUCCGUUGGCGUAAUGGUACCGCGUUUCCCUCCUAAGGAAAAGACUGCGGGUUCGAGUCCCGUACGGAACG [A21C C27U G41A] | 0.966
37 | GUUCCGUUGGCGUAAUGGUACCGCGUCUUCCUCCAAAGGAGAAGACUGCGGGUUCGAGUCGCGUACGGAACG [A21C C29U U35A C61G] | 0.707
38 | GUUCCGUUGGCGUAAUGGUACCGCGUUUCCCUCCUAAGGAGAAGACUGCGGGUUCGAGUCCCAUGCGGAACG [A21C C27U G63A A65G] | 0.505
